“And” between values parts separate entries of the source, which are not always exact repeats. Equal values may be shown once. One block for each compound: values may come before it.
Assays:
[1] = tested on: CD40L-induced NF-κB activation; assay: suppression of CD40L-induced NF-κB activation in HEK-Blue CD40L sensor cells; format: cell-based, human; conditions: for IC50: Homo sapiens, HEK-Blue, 30 h, read-out: CD40L, IC50; for CD40L/TNFα pot.: potency ratio of CD40L assay vs TNFα assay; for rRBACD40L: relative potency from CD40L IC50, DEX = 100
Summary of the method: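 Reporter HEK293 cells (human CD40; NF-κB/AP-1-driven SEAP) at about 5 × 10⁴ cells/well in 1% FBS DMEM. Stimulated with CD40L (CD154, 25 ng/mL) plus test compound at 0–1000 nM (10-fold steps) for 30 h at 37°C, 5% CO₂. SEAP read by QUANTI-Blue at 620–655 nm. Five independent experiments in triplicate or quadruplicate. Percent suppression vs stimulation alone fitted to a Hill model (bottom fixed at zero; Emax and nH shared).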

[2] = tested on: TNFα-induced NF-κB activation; assay: suppression of TNFα-induced NF-κB activation in HEK-Blue CD40L sensor cells; format: cell-based, human; conditions: for IC50: Homo sapiens, HEK-Blue, 20 h, read-out: TNFα, IC50; for rRBATNFα: relative potency from TNFα IC50, DEX = 100
Summary of the method: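 Cells used: HEK293 stably expressing human CD40 and an NF-κB/AP-1-inducible SEAP, seeded at about 5 × 10⁴ cells/well in 1% FBS DMEM. TNFα (3 ng/mL) added with test compound at 0, 0.01, 0.1, 1.0, 10, 100 or 1000 nM; incubated 20 h at 37°C, 5% CO₂. SEAP quantified with QUANTI-Blue at 620–655 nm. Five independent experiments, triplicates or quadruplicates. Percent suppression fitted to a Hill equation (bottom zero; shared Emax and nH).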

[3] = biological target: glucocorticoid receptor (GR); conditions: cited from earlier work; for Kd: read-out: Kd,lit, consensus average of published GR binding values; for rRBAlit: relative receptor binding affinity, DEX = 100
CD40 (Homo sapiens) = CD40 (Homo sapiens) (UniProt P25942); conditions: cited from earlier work
UniProt P25942, sequence (P25942 21-277): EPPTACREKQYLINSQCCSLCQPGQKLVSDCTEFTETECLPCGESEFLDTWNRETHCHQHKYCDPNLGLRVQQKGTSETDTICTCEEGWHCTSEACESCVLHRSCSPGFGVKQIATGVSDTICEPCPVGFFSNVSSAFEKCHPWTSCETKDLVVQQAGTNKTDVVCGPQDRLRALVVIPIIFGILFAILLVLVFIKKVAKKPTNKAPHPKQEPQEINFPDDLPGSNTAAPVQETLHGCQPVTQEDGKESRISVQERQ

CD40 = conditions: read-out: Kd CD40L – CD40; cell-free binding; cited from earlier work
[4] = tested on: NF-κB activation in HEK-Blue CD40L sensor cells; assay: ligand-induced NF-κB activation of HEK-Blue CD40L sensor cells; format: cell-based, human; conditions: one-site specific binding model
Summary of the method: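 HEK293 cells stably carrying human CD40 and a SEAP reporter under the IFN-β minimal promoter with five NF-κB and five AP-1 sites. Grown in DMEM (4.5 g/L glucose, 10% FBS, 2 mM L-glutamine), then resuspended in 1% FBS medium. Stimulated with FLAG-tagged TNFα or CD40L (CD154) over a concentration series. SEAP measured with QUANTI-Blue at 620–655 nm; data fitted with a one-site specific binding model.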

TNF-R1 = conditions: read-out: Kd TNFα – TNF-R1; cell-free binding; cited from earlier work

CD40L, sequence (P29965 113-261): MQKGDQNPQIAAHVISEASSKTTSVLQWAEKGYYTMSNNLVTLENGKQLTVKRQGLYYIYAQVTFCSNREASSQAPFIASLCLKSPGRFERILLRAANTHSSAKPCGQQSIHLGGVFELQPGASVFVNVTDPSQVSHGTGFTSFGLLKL

Compound: CCC(=O)OCC(=O)[C@@]1(OC(=O)CC)[C@@H](C)C[C@H]2[C@@H]3CCC4=CC(=O)C=C[C@]4(C)[C@@]3(Cl)[C@@H](O)C[C@@]21C [BDP, beclomethasone dipropionate]
IC50 [1]: 220 pM
CD40L/TNFα pot. [1]: 0.46
rRBACD40L [1]: 872.2
IC50 [2]: 100 pM
rRBATNFα [2]: 2952.7

Compound: C[C@]12CCC(=O)C=C1CC[C@@H]1[C@@H]2[C@@H](O)C[C@@]2(C)[C@H]1CC[C@]2(O)C(=O)CO [HC, hydrocortisone]
IC50 [1]: 540 pM
CD40L/TNFα pot. [1]: 28.75
rRBACD40L [1]: 350.3
rRBAlit [3]: 10
IC50 [2]: 15500 pM
rRBATNFα [2]: 18.9

Compound: CC1(C)O[C@@H]2C[C@H]3[C@@H]4CCC5=CC(=O)C=C[C@]5(C)[C@@]4(F)[C@@H](O)C[C@]3(C)[C@]2(C(=O)CO)O1 [TA, triamcinolone acetonide]
IC50 [1]: 430 pM
CD40L/TNFα pot. [1]: 1.77
rRBACD40L [1]: 442.1
Kd [3]: 2440 pM
rRBAlit [3]: 270.0
IC50 [2]: 760 pM
rRBATNFα [2]: 387.4

Compound: CD40L (from UniProt P29965)
Kd (CD40 (Homo sapiens)): 1000 pM

Compound: CD40L: FLAG-tagged ligand used for stimulation in the cell assays (Axxora)
Kd (CD40): ~1000 pM
median effective concentration (EC50) for NF-κB activation [4]: 0.041 µg/mL and ~0.04 µg/mL

Compound: TNFα
Kd (TNF-R1): ~500 pM
median effective concentration (EC50) for NF-κB activation [4]: 0.0027 µg/mL and ~0.003 µg/mL

Second part, led by results:

IC50 [1]: 10 pM
IC50 [2]: 20 pM
Compound: CCC(=O)O[C@]1(C(=O)CCl)[C@@H](C)C[C@H]2[C@@H]3CCC4=CC(=O)C=C[C@]4(C)[C@@]3(F)[C@@H](O)C[C@@]21C [CP, clobetasol propionate]
CD40L/TNFα pot. [1]: 1.62
rRBACD40L [1]: 13653.4
Kd [3]: 100 pM
rRBAlit [3]: 6300.0
rRBATNFα [2]: 13074.5

IC50 [1]: 1890 pM
IC50 [2]: 2930 pM
Compound: C[C@@H]1C[C@H]2[C@@H]3CCC4=CC(=O)C=C[C@]4(C)[C@@]3(F)[C@@H](O)C[C@]2(C)[C@@]1(O)C(=O)CO [DEX, dexamethasone]
CD40L/TNFα pot. [1]: 1.55
rRBACD40L [1]: 100.0
rRBAlit [3]: 100.0
rRBATNFα [2]: 100.0

IC50 [1]: 60 pM
IC50 [2]: 790 pM
Compound: CCOC(=O)O[C@]1(C(=O)OCCl)CC[C@H]2[C@@H]3CCC4=CC(=O)C=C[C@]4(C)[C@H]3[C@@H](O)C[C@@]21C [LE, loteprednol etabonate]
CD40L/TNFα pot. [1]: 13.96
rRBACD40L [1]: 3357.0
Kd [3]: 4390 pM
rRBAlit [3]: 150.0
rRBATNFα [2]: 372.6

IC50 [1]: 300 pM
IC50 [2]: 14200 pM
Compound: C[C@]12C=CC(=O)C=C1CC[C@@H]1[C@@H]2[C@@H](O)C[C@@]2(C)[C@H]1CC[C@]2(O)C(=O)CO [PRED, prednisolone]
CD40L/TNFα pot. [1]: 47.49
rRBACD40L [1]: 632.9
GR rRBA [3]: ≈ 20 % of dexamethasone
rRBAlit [3]: 19.0
rRBATNFα [2]: 20.6

Reference: publication PMC4049353 (Steroids, 2014)
